Test results from PubChem BioAssay AID2648 (Johns Hopkins Ion Channel Center, 2010).
Screen size: about 310,000 compounds; about 1,100 (0.35%) were called active.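 The calls were made as follows: active = fluorescence ratio B-score, a plate-corrected score, at least three library SD, with initial intensity B-score within 5 SD; inactive = the rest.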 The list comes from a sample in which actives are over-represented; it also holds similar structures and randomly drawn compounds.

Biological target: Potassium voltage-gated channel subfamily KQT member 1 (Homo sapiens) (UniProt P51787)
Sequence (P51787 whole entry, looked up): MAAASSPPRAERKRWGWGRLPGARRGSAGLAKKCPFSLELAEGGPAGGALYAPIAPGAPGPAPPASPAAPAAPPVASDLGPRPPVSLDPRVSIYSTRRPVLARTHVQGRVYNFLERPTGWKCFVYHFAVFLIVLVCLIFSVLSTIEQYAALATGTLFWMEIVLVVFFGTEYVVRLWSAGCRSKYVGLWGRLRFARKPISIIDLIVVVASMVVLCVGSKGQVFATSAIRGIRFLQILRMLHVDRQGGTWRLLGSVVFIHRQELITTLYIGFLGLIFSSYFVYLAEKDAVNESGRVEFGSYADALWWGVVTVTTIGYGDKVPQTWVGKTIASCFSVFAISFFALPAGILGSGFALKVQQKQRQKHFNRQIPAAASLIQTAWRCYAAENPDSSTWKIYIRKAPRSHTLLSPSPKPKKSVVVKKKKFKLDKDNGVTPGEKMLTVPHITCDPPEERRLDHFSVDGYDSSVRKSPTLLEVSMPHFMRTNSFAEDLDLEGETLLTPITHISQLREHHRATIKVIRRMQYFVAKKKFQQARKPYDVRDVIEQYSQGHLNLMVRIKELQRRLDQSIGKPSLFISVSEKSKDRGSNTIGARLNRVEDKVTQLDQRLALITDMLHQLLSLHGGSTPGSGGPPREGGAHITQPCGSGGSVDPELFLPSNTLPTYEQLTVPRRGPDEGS
Assay: potentiators or activators of KCNQ1 channel, primary screen, cell-based, thallium flux, high-throughput (AID 2648)
Settings: CHO-K1 KCNQ1, thallium flux FluxOR fluorescence, at 10 µM; active compounds read high
Outline: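 Assay system: CHO-K1 cells stably expressing KCNQ1; Medium: assay buffer with matched DMSO; Also added: K+/Tl+ depolarizing stimulus; Dosing: single dose; Timing: dye 90 min, compound 20 min, room temperature; Measured by: kinetic FluxOR thallium fluorescence, 10-s 1-Hz baseline, 110-s post-stimulus read; Read-out: peak-minus-minimum fluorescence over initial fluorescence, negative-control normalized, B-scored.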

Row | Structure (SMILES) | B-score
1 | S=C(NCC1COc2ccccc2O1)Nc1ccc(Br)cc1 (configuration not stated) | inactive
2 | CC(=O)NS(=O)(=O)c1ccc(NC(=O)/C=C/c2ccccc2Cl)cc1 | inactive
3 | Oc1c(Cl)cc(Cl)cc1/C=N/c1ncn[nH]1 | 9 (active)
4 | O=C(N/N=C\c1cc2c(cc1Cl)OCO2)c1ccc(Br)s1 | inactive
5 | CCCc1ccc(OCC(=O)NNC(=S)NC(=O)c2ccco2)cc1 | 10 (active)
6 | O=C(O)C1CCCN1S(=O)(=O)c1ccc(Br)cc1 (configuration not stated) | inactive
7 | CCOC(=O)c1ccc(Nc2cc3ccccc3c(=O)[nH]2)cc1 | inactive
8 | Cc1oc2cc3oc(=O)ccc3cc2c1C | inactive
9 | Nc1ccc(N=Nc2ccccc2Cl)c(N)n1 | inactive
10 | COc1ccc(C(=O)NC(=S)NC2CCCCC2)cc1 | inactive
11 | CCn1c(O)c(N=NC(=O)c2cccc(S(=O)(=O)N3CCCCC3)c2)c2ccccc21 | inactive
12 | CCc1ccc(NC(=O)COC(=O)c2cccs2)cc1 | inactive
13 | CN(C)CCCn1c(=O)n(Cc2ccccc2)c(=O)c2c3c(sc21)CCCCC3 | inactive
14 | Cc1cccc(-n2c(C)cc(/C=N/NC(N)=S)c2C)c1 | 8 (active)
15 | COc1ccc(C(=O)NC(=S)NNC(=O)c2c(-c3ccccc3)noc2C)cc1 | inactive
16 | CC(C)NC(=O)C(c1ccc(F)cc1)N(C(=O)CCC(=O)Nc1ccccn1)c1ccccc1F (configuration not stated) | inactive
17 | CCN(CC)S(=O)(=O)c1ccc(NC(=O)c2cccnc2Cl)c(NC(=O)c2cccnc2Cl)c1 | 13 (active)
18 | O=C(COc1cc2oc(=O)c3c(c2cc1Cl)CCC3)NCCCN1CCOCC1 | inactive
19 | COC(=O)c1sc(NC(=O)c2csc3c2CCCC3)nc1C | inactive
20 | O=C(NCCc1ccco1)C(=O)NCCC1CCCCN1S(=O)(=O)c1ccccc1 (configuration not stated) | inactive
21 | Cc1ccc(CNC(=O)[C@@H](NC(=O)Cc2ccccc2)C(C)C)cc1 | inactive
22 | O=C(Nc1ccc2ccccc2c1)/C(=C/c1cccc(Br)c1)NC(=O)c1ccco1 | inactive
23 | CCOC(=O)C1=C(C)Nc2sc(C(=O)c3ccc(Br)cc3)c(N)c2C1c1ccc(C(=O)OC)cc1 (configuration not stated) | inactive
24 | CCOC(=O)c1c(NC(=S)NC)sc2c1CCCC2 | 77 (active)

Row | Structure (SMILES) | B-score
25 | Cc1cccc2sc(N(CCCN(C)C)C(=O)CCS(=O)(=O)c3ccccc3)nc12 | 30 (active)
26 | Cc1cccn2cc(-c3cccc(S(=O)(=O)N4CCCCC4)c3)nc12 | inactive
27 | COC(=O)C1=C(C(=O)OC)[C@@H]2N(C)c3ccccc3[C@@]23C[C@@H](C(=O)OC)N(C(=O)c2ccco2)C3=N1 | inactive
28 | CC(C)(C)C1CCc2c(sc3nc(SCC(N)=O)nc(N)c23)C1 (configuration not stated) | inactive
29 | CCOC(=O)c1c(NC(=S)Nc2ccccc2)sc2c1CCN(C)C2 | inactive
30 | CC(=O)Nc1sc2c(c1C(c1cccc(F)c1)N1CCN(CCO)CC1)CCCC2 (configuration not stated) | inactive
31 | CC(Oc1ccc2ccccc2c1)C(=O)NNC(=S)NC(=O)c1ccco1 (configuration not stated) | 38 (active)
32 | CC(=O)N(CCCN(C)C)c1nc2ccc(C)cc2s1 | inactive
33 | FC(F)(F)c1ccc(CN2C[C@@H]3C(c4ccccc4)C4(c5ccccc5)CC3(C4)[C@H]2c2ccccc2)cc1 (some centres not stated) | inactive
34 | COc1cccc2sc(N(CCCN(C)C)C(=O)C(c3ccccc3)c3ccccc3)nc12 | inactive
35 | Fc1cc(F)c2nc(Nc3nc4c(F)cccc4s3)sc2c1 | 37 (active)
36 | Cc1ccc(-n2c(C)cc(/C=N\NC(=O)CC(=O)NC(C)C)c2C)cc1 | inactive
37 | O=c1/c(=C/c2ccc(CNS(=O)(=O)c3ccccc3)o2)sc2n1CCN=2 | inactive
38 | CSc1ncccc1C(=O)Nc1ccc(C)cn1 | inactive
39 | O=C(Oc1ccc(Br)cc1)c1cccnc1 | inactive
40 | COCCNC(=O)CCCN1C(=O)c2ccccc2Sc2ncccc21 | inactive
41 | Nc1ncnc(Nc2cccc(Cl)c2Cl)n1 | inactive
42 | CC(Oc1cccc(Cl)c1)C(=O)Nc1ccc(S(=O)(=O)Nc2ncccn2)cc1 (configuration not stated) | inactive
43 | Cc1cccc(-c2nc3ccccc3c(=O)n2NC(=O)Cc2ccc(Cl)cc2)c1 | inactive
44 | CCOC(=O)N1CCN(C(=O)C(C)NC(=O)c2ccco2)CC1 (configuration not stated) | inactive
45 | Cc1c(N=Nc2ccc(N(C)C)cc2)c(=O)n(-c2ccccc2)n1C | inactive
46 | O=C(NC1CCCCC1)c1ccc(-c2ccc(Cl)cc2)o1 | inactive
47 | COc1ccc(-n2c(-c3ccc(OC)c(OC)c3)n[nH]c2=S)cc1 | inactive
48 | COCC(=O)N1CCc2ccc(NC(=O)c3ccccc3Cl)cc2C1 | inactive

Row | Structure (SMILES) | B-score
49 | COc1ccc(C(=O)n2nc(-c3ccc(C)cc3)nc2N)cc1OC | inactive
50 | COC(=O)Cc1cnc(NC(=O)CSc2nc(C(C)C)cc(=O)[nH]2)s1 | inactive
51 | CCC1(C)Cc2c(sc3[nH]c(=S)n(Cc4ccccc4)c(=O)c23)CO1 (configuration not stated) | 57 (active)
52 | CS(=O)(=O)c1sc(C(=O)NC(=S)Nc2ccc(OC(F)(F)F)cc2)c2c1C=CCC2 | 11 (active)
53 | COc1cccc2sc(NNC(=O)c3nc4ccccc4s3)nc12 | 28 (active)
54 | O=C(N/N=C/c1cccnc1)c1cc2ccccc2cc1O | inactive
55 | CCC1(C)Cc2c(sc3nc4n(c(=O)c23)CCCS4)CO1 (configuration not stated) | inactive
56 | O=C(c1ccc(F)cc1)c1cn(Cc2ccc(F)cc2)c2cc3c(cc2c1=O)OCCO3 | inactive
57 | O=C(c1cccs1)n1nc(NCc2ccccc2)nc1NCc1ccccc1 | inactive
58 | FC(F)(F)Oc1ccc(NC(=S)NCc2ccccc2)cc1 | inactive
59 | Cc1cc2occ(CC(=O)NNC(=O)c3ccccc3F)c2cc1C | inactive
60 | COc1cc(C(=O)NCC(=O)NCCSc2ccc(Br)cc2)cc(OC)c1OC | inactive
61 | S=c1[nH]c2ccccc2c2ccccc12 | 7 (active)
62 | Cc1ccc(S(=O)(=O)N(CC(=O)NCCSC2CCCCC2)c2ccccc2F)cc1 | inactive
63 | Cc1cccc(OCC(=O)NC(=S)Nc2ccccc2N2CCOCC2)c1 | inactive
64 | Cc1ccc(OCC(=O)NCCCNC(=O)c2ccco2)cc1C | inactive
65 | COc1ccc(OC)c(CCNC(=O)c2nn(C)c3c2CS(=O)(=O)c2ccccc2-3)c1 | inactive
66 | NNc1nc2c(Cl)cccc2s1 | inactive
67 | Cc1ccc(CNC(=O)CCC(=O)N2CC(C)Sc3ccccc32)cc1 (configuration not stated) | inactive
68 | Cc1ccn2c(=O)c(C(=O)NCCC3=CCCCC3)c(O)nc2c1 | inactive
69 | O=C(NCCN1CCOCC1)[C@H](Cc1ccccc1)N1C(=O)c2ccccc2C1=O | 11 (active)
70 | Cc1ccc(C)c(NC(=O)C(OC(=O)c2ccc(C)s2)c2ccccc2)c1 (configuration not stated) | inactive
71 | CCOC(=O)c1c(NC(=O)C2(C)Cc3ccccc3C(=O)O2)sc2c1CCCC2 (configuration not stated) | inactive
72 | CCCCn1c(=S)[nH]c2ccccc2c1=O | 18 (active)

Row | Structure (SMILES) | B-score
73 | O=C(Cn1cncn1)N/N=C/c1c2ccccc2cc2ccccc12 | inactive
74 | Cc1sc2ncnc(N3CCC(C(=O)Nc4nc5ccc(Cl)cc5s4)CC3)c2c1C | inactive
75 | CCCCNC(=O)c1ccc(-n2c(=S)[nH]c3ccccc3c2=O)cc1 | inactive
76 | Cc1cccc(-n2c(C)cc(/C=N\NC(=O)c3cccs3)c2C)c1 | inactive
77 | COc1cc2ccccc2cc1C(=O)N(CCN(C)C)c1nc2c(F)cccc2s1 | inactive
78 | CCOc1ccc(N(CC)S(=O)(=O)c2cccc3nsnc23)cc1 | inactive
79 | Cc1ccc(C(=O)CN2C(=O)NC3(CCc4ccccc43)C2=O)c(C)c1 (configuration not stated) | inactive
80 | Oc1c(Cl)cc(Cl)c(Cl)c1Cc1c(O)c(Cl)cc(Cl)c1Cl | 87 (active)
81 | COc1ccc(C(=O)NNC(=S)NC(=O)c2ccccc2[N+](=O)[O-])cc1 | inactive
82 | COC(=O)Cn1c2ccc(C)cc2c2nc(C)sc21 | inactive
83 | O=C(CSc1nccc(=O)[nH]1)Nc1ccc(N2CCOCC2)c(Cl)c1 | inactive
84 | CCCCNC(=O)CN1C(=O)NC(Cc2ccccc2)(Cc2ccccc2)C1=O | inactive
85 | COc1cc(NS(=O)(=O)c2ccc3ccccc3c2)c2ncccc2c1 | 14 (active)
86 | Cc1ccc(OS(=O)(=O)c2ccc(-c3csc(C)n3)s2)c(C)c1 | inactive
87 | Oc1ccc(Br)cc1C=Nc1ccc2[nH]ncc2c1 | inactive
88 | c1ccc(NCc2cccc3ccccc23)nc1 | inactive
89 | Cc1c(C(=O)NC(C)C2CC3CCC2C3)cccc1[N+](=O)[O-] (configuration not stated) | inactive
90 | CCOC(=O)c1sc(=S)n2c1[nH]c(=O)c1ccc(C(=O)OC)cc12 | 59 (active)
91 | Cc1ccc(O)c(NC(=O)COc2cc(C)ccc2C)c1 | inactive
92 | O=C(Nc1ccc(CN2CCOCC2)cc1)c1cc(Cl)ccc1Cl | inactive
93 | CCN(CC)N=Nc1cccc(NC(C)=O)c1 | inactive
94 | CCOc1ccc(C(c2c(C)[nH][nH]c2=O)c2c(C)[nH][nH]c2=O)cc1OCC | inactive
95 | S=c1ccc2ccccc2[nH]1 | inactive
96 | CCc1ccc(NC(=O)C(=O)NNC(=O)c2cccs2)cc1 | 54 (active)

Row | Structure (SMILES) | B-score
97 | Cc1cccc(/C(N)=N/OC(=O)c2ccccc2Cl)c1 | inactive
98 | CCNC(=S)Nc1ccc(OC(F)(F)F)cc1 | inactive
99 | Cc1cccc(C(=O)N2CCN(S(=O)(=O)N3CCCCC3)CC2)c1 | inactive
100 | CC1CCN(c2ccc(-c3ccc(NC(=O)c4ccco4)cc3)nn2)CC1 | inactive
101 | CCCCC(=O)Nc1ccc2c(c1)C(=O)NC2=O | inactive
102 | CCn1c(O)c(N=NC2=NC(=O)CS2)c2cc(C)ccc21 | 11 (active)
103 | COc1cccc2cc(C(=O)NCc3ccc(C)cc3)c(=N)oc12 | inactive
104 | Cn1c2ccccc2c2cc(/C=C(\NC(=O)c3ccccc3)C(=O)NCC(=O)O)ccc21 | inactive
105 | COc1cccc(NC(=S)NC(=O)c2c(Cl)c(C)nn2C)c1 | 8 (active)
106 | CCCCn1c(N)c(N(CCC(C)C)C(=O)CC2OC(=O)c3ccccc32)c(=O)[nH]c1=O (configuration not stated) | inactive
107 | CN1CCCN(C(=O)C2CCCCC2)CC1 | inactive
108 | CC(C)c1ccc2c(c1)c(SC(C)(C)C)c(CC(C)(C)C(=O)O)n2Cc1ccc(Cl)cc1 | 44 (active)
109 | O=S(=O)(Nc1cccc(-c2ccc(N3CCOCC3)nn2)c1)c1ccc(Cl)c(Cl)c1 | inactive
110 | Cc1nnc(Nc2ccccc2F)s1 | inactive
111 | CN(C)c1nc(=Nc2cccc(Cl)c2)ss1 | 12 (active)
112 | Clc1cccc(N=C2NN=C(c3ccc4c(c3)OCCO4)CS2)c1 | inactive
113 | O=S(=O)(ON(c1ccccc1)S(=O)(=O)c1ccccc1)c1ccccc1 | inactive
114 | O=C(NC(=S)NC1CCCCC1)c1ccc(Cl)cc1 | 9 (active)
115 | O=c1c(-c2cccc(Cl)c2)c[nH]n1-c1ccccc1 | inactive
116 | O=C1NC(c2ccccc2)CCC1(Cl)Cl (configuration not stated) | inactive
117 | CC1=C/C(=N\OS(=O)(=O)c2ccccc2)C=CC1=O | 9 (active)
